These results are taken from article PMC5532717 (ACS Central Science, 2017).

Holding throughout (type): biochemical
One test has as its target T1, GBA2 (Homo sapiens, UniProt Q9HCG7).
T1 sequence (Q9HCG7 1-927): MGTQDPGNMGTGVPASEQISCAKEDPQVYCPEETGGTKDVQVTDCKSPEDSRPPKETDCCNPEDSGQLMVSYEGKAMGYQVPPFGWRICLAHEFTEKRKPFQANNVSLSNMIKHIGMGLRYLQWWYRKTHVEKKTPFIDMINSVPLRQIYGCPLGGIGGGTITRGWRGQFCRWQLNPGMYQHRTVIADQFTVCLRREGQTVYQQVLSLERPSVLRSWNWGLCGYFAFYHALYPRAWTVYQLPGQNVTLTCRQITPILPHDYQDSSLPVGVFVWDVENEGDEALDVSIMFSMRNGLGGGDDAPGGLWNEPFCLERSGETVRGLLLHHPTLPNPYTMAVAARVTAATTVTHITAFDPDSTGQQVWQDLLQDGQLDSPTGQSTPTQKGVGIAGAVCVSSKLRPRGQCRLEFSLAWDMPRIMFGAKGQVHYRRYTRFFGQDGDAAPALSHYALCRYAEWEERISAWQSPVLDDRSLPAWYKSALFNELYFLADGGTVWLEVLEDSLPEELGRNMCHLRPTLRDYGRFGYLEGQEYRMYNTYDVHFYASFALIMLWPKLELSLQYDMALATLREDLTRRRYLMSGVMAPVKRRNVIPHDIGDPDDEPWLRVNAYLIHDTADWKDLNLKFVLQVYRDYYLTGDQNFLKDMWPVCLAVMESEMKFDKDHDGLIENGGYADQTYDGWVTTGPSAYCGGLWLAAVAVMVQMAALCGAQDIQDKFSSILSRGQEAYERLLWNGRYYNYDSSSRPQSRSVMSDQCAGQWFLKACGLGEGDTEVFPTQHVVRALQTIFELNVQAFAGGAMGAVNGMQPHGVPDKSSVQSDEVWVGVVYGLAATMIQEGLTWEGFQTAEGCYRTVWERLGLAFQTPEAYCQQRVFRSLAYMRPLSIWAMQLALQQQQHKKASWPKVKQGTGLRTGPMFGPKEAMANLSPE
Nature of the test: In vitro apparent IC50, GBA2 overexpressing HEK293T lysate, 4-MU-β-Glc. Put shortly:
(§1)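 The enzyme source was GBA2-overexpressing HEK293T lysate or recombinant human GAA. It was preincubated 30 min at 37 °C with a range of test compound concentrations, then transferred into 4-MU glucoside substrate mixture to measure residual activity. Quenched with 1 M NaOH–glycine pH 10.3; 4-MU fluorescence at λex 366/λem 445 nm. Apparent IC50 is the mean of three technical replicates.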

Test [1] concerns the target T2, human β-glucosidase GBA1 (Homo sapiens, UniProt P04062, R534H).
T2 sequence (P04062 40-536 R534H): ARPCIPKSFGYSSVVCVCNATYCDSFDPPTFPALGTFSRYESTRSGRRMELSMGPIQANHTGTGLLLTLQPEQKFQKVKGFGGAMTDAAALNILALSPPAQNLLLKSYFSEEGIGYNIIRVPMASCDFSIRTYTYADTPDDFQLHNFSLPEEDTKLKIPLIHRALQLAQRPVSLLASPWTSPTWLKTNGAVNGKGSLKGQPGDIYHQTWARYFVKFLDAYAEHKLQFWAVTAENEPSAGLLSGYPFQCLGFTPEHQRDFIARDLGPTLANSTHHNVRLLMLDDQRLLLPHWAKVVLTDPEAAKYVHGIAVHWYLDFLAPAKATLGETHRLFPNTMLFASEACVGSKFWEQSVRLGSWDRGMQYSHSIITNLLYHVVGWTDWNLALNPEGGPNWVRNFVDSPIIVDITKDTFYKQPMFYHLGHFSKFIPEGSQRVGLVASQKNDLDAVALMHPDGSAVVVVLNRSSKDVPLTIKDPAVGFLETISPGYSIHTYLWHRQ
Briefly: Inhibition kinetics, recombinant GBA1, 2,4-DNP-β-Glc. The following applies: irreversible inhibition, 37 °C, pH 5.2. Put shortly:
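Recombinant human GBA1 preincubated with test compound for 0.5–8 min (fast inhibitors) or 0.5–360 min (slow), then added to 2,4-DNP-Glc. Residual rate taken from 400 nm absorbance versus a no-inhibitor control. kobs is the slope of −ln V/V0 versus time; kinact and KI come from a hyperbolic fit of kobs versus [I]. For fast inhibition (>50% after 30 s), kinact/KI is the linear slope at [I] ≪ KI.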

The target in test [2] is T2, human β-glucosidase GBA1. Nature of the test: In vitro apparent IC50, recombinant GBA1. Put shortly:
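Recombinant human GBA1 (Cerezyme) preincubated with a range of test compound concentrations for 30 min at 37 °C, then added to 4-MU-Glc substrate mixture to measure residual activity. Reaction quenched with 1 M NaOH–glycine (pH 10.3); 4-MU fluorescence read at λEX 366 / λEM 445 nm. Apparent IC50 is the mean of three technical replicates.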

In test [3] the target is T3, human α-glucosidase GAA (Homo sapiens, UniProt P10253). Nature of the test: In vitro apparent IC50, recombinant GAA. The gist of the method: as §1
Test [4] deals with T3, human α-glucosidase GAA. Briefly: Inhibition kinetics, recombinant GAA, 2,4-DNP-α-Glc.

Bounds are passed on as bounds.

The IC50 is the concentration needed to halve the response being measured. One may read the Ki as the dissociation constant of the complex between target and ligand, obtained from inhibition or displacement. As to `OC[C@@H]1[C@@H](O)[C@H](O)[C@@H](O)[C@@H]2O[C@H]12` [Compound 1, cyclophellitol, reference compound], the values for the concentration for half-maximal inhibition (IC50) on GBA2, at human β-glucosidase GBA1 [2] and at human α-glucosidase GAA [3] were 139 ± 60 nM, 165 ± 4 nM and more than 100000 nM, respectively. The “β-glucosidase GBA1 kinact” value on human β-glucosidase GBA1 [1] turned out to be 0.72 min^–1. In addition, the Ki at human α-glucosidase GAA [4] is more than 500000 nM.
